Screening data as filed in PubChem BioAssay.
In the library only some 2.9% were active in any assay of this set; here they are far more common.
CAL PDZ FP-1 = human CAL PDZ-peptide interaction inhibition; inhibition, % at 20 µM; 330,000 compounds, 0.02% hits; purified CAL PDZ, TMR-peptide fluorescence polarization, 1 h; Q9HD26;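 active means highest replicate inhibition of at least 40%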;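 further: plate controls were DMSO neutral control wells for no effect and unlabeled competitor peptide control wells for full effect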
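Test system: purified CerCALP PDZ construct; Compound dosing: one concentration, 20 µM compound; Also added: TMR-labelled reporter peptide T*-PRC34 bound in PDZ groove; Read-out: inhibition from polarization loss; Controls: unlabelled peptide and DMSO controls; Signal: FP readout, S and P plane fluorescence; Incubation: 1 h at RT.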
S100A4 inh HTS = S100A4-myosin IIA interaction inhibition | P26447 | S100A4/TAMRA-MyoIIA peptide fluorescence polarization | 360,000 compounds, 0.14% hits | inhibition, % at 10.7 µM;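 active means mean inhibition of at least 70% across replicates, with every replicate also reaching that level; inconclusive means mean inhibition reaches 70% but some replicates fall short; inactive means mean inhibition below 70%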
Target sequence (P26447 whole entry, looked up): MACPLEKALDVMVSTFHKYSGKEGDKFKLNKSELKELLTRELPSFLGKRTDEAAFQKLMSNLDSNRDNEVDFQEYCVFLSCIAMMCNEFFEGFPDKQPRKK
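Assay system: human S100A4 monomer with TAMRA-labelled myosin IIA peptide / Buffer or medium: Calcium-containing HEPES buffer, pH 7.2 / Reagent: TAMRA-labelled myosin IIA heavy-chain peptide probe, 5 nM / Compound: one dose per compound / Timing: polarization read 5 min after assay mix addition, stable 5–60 min / Benchmarks: neutral control DMSO, positive control TFP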
DENV2 CPE = inhibitors of DENV2 cytopathic effect; DENV2-infected cells, cytopathic effect rescue, plate reader; CPE inhibition, % at 9.99 µM; 350,000 compounds, 1.7% hits; AID 651640; in the data active means CPE inhibition above about 20%, passing the limit was not always enough; inconclusive means no clear call, values can overlap the other calls; tested in BHK-21 cells;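 further: 0% = median of neutral control wells and 100% = median of positive control wells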
CAL PDZ FP-2 = inhibitors of human CAL PDZ peptide binding | 300,000 compounds, 0.92% hits | Q9HD26 | inhibition, % at 24.9 µM | purified CAL PDZ, TMR-peptide fluorescence polarization, 1 h;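 active means mean inhibition of at least 30% with at least half of replicates also reaching 30%; inconclusive means no clear call, values can overlap the other calls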;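 further: 0% = DMSO neutral control and 100% = excess unlabeled competitor peptide PRC23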
ERAP1 inh = inhibitors of human ERAP1 aminopeptidase. inhibition, % at 10.7 µM. 340,000 compounds, 0.15% hits. Q9NZ08. AID 652197. recombinant ERAP1, Leu-AMC fluorescence, 60 min;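 active means mean replicate inhibition of at least 30%, or all replicates individually reaching that 30% level; inactive means mean below 30% and not every replicate reaching it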;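 further: 0% = neutral control wells and 100% = L-leucinethiol positive control wells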
SIRT5 inh = sirtuin-5 (human) deacylase inhibition; Q9NXA8; Purified SirT5, succinyl-peptide AMC, trypsin-coupled fluorescence; inhibition, % at 15 µM; 330,000 compounds, 1.1% hits; AID 652115; in the data active means inhibition above about 15%; inconclusive means no clear call, values can overlap the other calls
Target sequence (Q9NXA8 whole entry, looked up): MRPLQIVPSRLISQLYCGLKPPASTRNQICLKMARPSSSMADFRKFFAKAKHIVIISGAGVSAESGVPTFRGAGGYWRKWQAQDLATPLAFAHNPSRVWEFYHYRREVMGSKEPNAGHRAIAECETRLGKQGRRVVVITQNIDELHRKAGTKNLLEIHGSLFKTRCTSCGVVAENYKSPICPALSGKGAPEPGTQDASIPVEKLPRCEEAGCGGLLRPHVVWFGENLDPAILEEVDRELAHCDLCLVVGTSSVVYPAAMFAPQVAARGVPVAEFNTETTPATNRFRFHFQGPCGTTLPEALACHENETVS
The depositor's hits bear a star; u = inconclusive; x = not tested or not shown; ! = not confirmed by another sample.

SMILES | CAL PDZ FP-1 | S100A4 inh HTS | DENV2 CPE | CAL PDZ FP-2 | ERAP1 inh | SIRT5 inh
Cc1ccc(S(=O)(=O)N(C)C[C@H]2OCCCC[C@H](C)Oc3ccc(NS(=O)(=O)c4c(C)noc4C)cc3C(=O)N([C@@H](C)CO)C[C@H]2C)cc1 | x | -35 | 49* | x | -4 | 9
Cc1ccc(S(=O)(=O)N(C)C[C@H]2OCCCC[C@@H](C)Oc3ccc(NS(=O)(=O)c4c(C)noc4C)cc3C(=O)N([C@@H](C)CO)C[C@H]2C)cc1 | x | 94* | 13 | x | -3 | 4
COc1ccc2c3c(n(C)c2c1)[C@@H](CO)N(C)CC31CN(S(C)(=O)=O)C1 | x | x | 1 | x | x | x
CCc1cc(Cn2nc(-c3ccccc3)cc2C(=O)NCc2cccc(Br)c2)on1 | -1 | -3 | 90* | -3 | 1 | x
COc1ccc(S(=O)(=O)Nc2cccc3c2O[C@@H](CN(C)Cc2ccncc2)[C@@H](C)CN([C@@H](C)CO)C3=O)cc1 | x | 4 | -13 | x | 1 | 12
C[C@@H]1CN([C@@H](C)CO)C(=O)c2cccc(NS(=O)(=O)c3cn(C)cn3)c2O[C@H]1CN(C)C(=O)Nc1cccc2ccccc12 | x | 2 | -6 | x | -1 | 29*
Cc1nn(CC(=O)NCCc2cccs2)c(=O)c2nn(-c3ccccc3)c(C)c12 | -1 | -17 | 6 | x | 0 | -5
C[C@H]1CN([C@@H](C)CO)C(=O)c2cccc(NC(=O)Nc3ccc4c(c3)OCO4)c2O[C@H]1CN(C)Cc1ccc2c(c1)OCO2 | x | 3 | 27* | x | 1 | 1
C[C@@H]1CCCCO[C@H](CN(C)C(=O)Nc2cccc3ccccc23)[C@H](C)CN([C@H](C)CO)C(=O)c2cc(NS(=O)(=O)c3ccc(Cl)cc3)ccc2O1 | x | -11 | 58* | x | -1 | 6
C[C@H](CO)N1C[C@H](C)[C@H](CN(C)Cc2cccc(C(F)(F)F)c2)OCc2ccccc2-c2ccccc2C1=O | x | -7 | -1 | x | 1 | 20*
O=C(CN1C(=O)S/C(=C\c2ccccn2)C1=O)Nc1ccccc1 | 0 | 1 | -7 | x | -2 | -1
FC(F)(F)c1cccnc1Oc1ccc(C2=NCCS2)cc1 | -1 | -4 | 68* | 6 | 1 | -2
O=C(COc1ccc(Cl)cc1Cl)Nc1ccc(CN2CCCCC2)cc1 | -3 | -18 | -2 | -3 | -1 | 112*
CN1CCN(C(=O)C[C@@H]2CC[C@@H]3[C@H](COC[C@@H](O)CN3Cc3cccc(Cl)c3)O2)CC1 | x | 3 | 31*! | x | 0 | 10
O=C1CN(Cc2ccc(F)cc2)C[C@@H]2[C@@H](c3ccc(-c4ccccc4F)cc3)[C@H](CO)N12 | x | 112* | 7 | x | 1 | 1
C[C@H]1CN([C@@H](C)CO)C(=O)c2cc(-c3ccncc3)cnc2O[C@H]1CN(C)S(=O)(=O)c1ccc(F)cc1 | x | -8 | -3 | x | 0 | -2
C[C@H]1CN([C@@H](C)CO)S(=O)(=O)c2ccc(-c3cncnc3)cc2O[C@@H]1CN(C)C(=O)c1cccc(F)c1 | x | -2 | 9 | x | 5 | 3
COc1ccc(NC(=O)CN(C)C(=O)Cn2cnc3c2c(=O)n(C)c(=O)n3C)cc1 | -3 | -7 | -8 | 0 | 7 | -2
Cc1cccc2sc(N(CCCN(C)C)C(=O)c3nc4ccccc4s3)nc12 | -4 | x | x | -7 | x | x
CN1C(=O)c2cc(NC(=O)c3cnccn3)ccc2OC[C@@H]2O[C@H](CC(=O)NC3CCC3)CC[C@H]21 | x | -9 | 13 | x | 2 | x
O=C1NC[C@@H](CCCCN2CCN(CCc3ccc(O)cc3)C(=O)C2=O)N(Cc2ccccc2)C1=O | x | -2 | 87* | x | -2 | -1
COC(=O)c1c(C(C)=O)c(C)n(C)c1C | 1 | 3 | 1 | -2 | x | 16*
COC(=O)c1ccc(NC(=O)c2c(C(=O)Nc3ccccc3)sc3nc(C)cc(=O)n23)cc1 | -1 | 30 | u | 99* | -23 | 2
C[C@H](CO)N1C[C@H](C)[C@@H](CN(C)Cc2cccnc2)Oc2cc(C#CC3CCCCC3)ccc2S1(=O)=O | x | 0 | 13 | x | 0 | -7
Cc1nnc(NC(=O)CN2C(=O)NC3(CCCC3)C2=O)s1 | 1 | -4 | 1 | -4 | -3 | 4
SMILES | CAL PDZ FP-1 | S100A4 inh HTS | DENV2 CPE | CAL PDZ FP-2 | ERAP1 inh | SIRT5 inh
Cc1ccc(-c2ccc([C@@H]3[C@@H](CO)N4C(=O)CN(S(=O)(=O)c5cccc(F)c5)C[C@H]34)cc2)cc1 | x | 6 | 0 | x | 0 | 7
Cc1ccc(S(=O)(=O)Nc2ccc3c(c2)CC(=O)N([C@H](C)CO)C[C@H](C)[C@H](CN(C)C(=O)Nc2ccc(C(F)(F)F)cc2)O3)cc1 | x | 0 | 0 | x | -4 | -1
CSc1ncc(CN2CCN(C3CCCC3)C(CCO)C2)cn1 (stereo unspecified) | -3 | -7 | 1 | 31* | x | -2
C/C=C/c1ccc([C@H]2[C@@H](CO)N(C(=O)CC3CC3)C23CN(S(C)(=O)=O)C3)cc1 | x | -16 | 2 | x | 0 | -3
O=C(C[C@H]1C=C[C@@H](NC(=O)c2ccc3c(c2)OCO3)[C@@H](CO)O1)NC1Cc2ccccc2C1 | x | 7 | -3 | x | 1 | 4
C[C@@H]1CN([C@H](C)CO)C(=O)c2cc(NC(=O)CCCN(C)C)ccc2O[C@H]1CN(C)S(=O)(=O)c1ccc(F)cc1 | x | 1 | 0 | x | -1 | -5
COc1ccc(NC(=O)Nc2cccc3c2O[C@H](CN(C)C(=O)Nc2cccc4ccccc24)[C@H](C)CN([C@@H](C)CO)C3=O)cc1 | x | x | -5 | x | x | x
O=C(Nc1cc(F)ccc1F)N1C[C@@H]2[C@H](c3ccccc31)[C@H](CO)N2Cc1ccncc1 | x | 0 | -5 | x | -2 | 22*
Cc1ccnn1CC(=O)N/N=C/c1cccs1 | -1 | x | x | -1 | x | x
O=C(Cn1cnc2c(NCc3ccccc3)ncnc21)NCc1ccccc1 | 1 | -1 | 1 | -3 | 3 | 3
O=C(Nc1ccc2c(c1)OCO2)N[C@@H]1CC[C@@H](CCNC(=O)C2CCC2)O[C@H]1CO | x | 2 | -4 | x | -2 | -3
O=C(NCCCN1CCOCC1)c1ccc2c(c1)N(Cc1cccc(Cl)c1)C(=O)c1ccccc1S2=O (stereo unspecified) | -1 | -9 | -12 | 37* | -6 | -1
COCCN(C(=O)CSc1ncccn1)c1c(N)n(Cc2ccccc2)c(=O)[nH]c1=O | -3 | 0 | -8 | -1 | 1 | 7
COc1cc(/C=C/C(=O)Nc2nnc(CC(C)C)s2)cc(OC)c1OC | 0 | 8 | 5 | -1 | 6 | -23
